In assay [1] the test system is A549. The assay is described as follows: Induction of apoptosis in human A549 cells assessed as increase in number of nuclei containing condensed chromatin at 5 to 10 uM after 24 hrs by Hoechest 33258-staining based fluorescence microscopy. The format is functional, cell-based. A digest of the protocol: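 5.0 × 10^5 A549 cells per well exposed to 5 and 10 µM for 24 h, untreated cells as control. Fixed in 4% paraformaldehyde for 30 min, washed with ice-cold PBS and stained with Hoechst 33258 for 20 min in the dark. Condensed nuclei imaged by fluorescence microscopy at 350 nm excitation and 460 nm emission, 200× magnification.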

Assay [2] has as its system A549. The assay is described as follows: Cell cycle arrest in human A549 cells assessed as accumulation at G2 phase at 10 uM after 48 hrs by propidium iodide staining-based flow cytometry (reference value: 10.22%). The format is functional.
The subject of assay [3] is A549. The assay is described as follows: Induction of apoptosis in human A549 cells assessed as downregulation of Bcl2 protein expression after 24 hrs by Western blot analysis. The format is functional, cell-based. A digest of the protocol: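 A549 cells exposed to 5 and 10 µM for 24 h. Lysates cleared at 20000g, protein quantified by BCA and equal amounts run on 12% SDS-PAGE, then transferred to PVDF. Blocked in 5% skim milk in TBST. Probed overnight at 4 °C with antibodies to Bcl-2, Bax, caspase-9, caspase-3 and β-actin (loading reference). Chemiluminescent detection. Three independent experiments.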

Assay [4] relates to A549. As to the kind of experiment: Induction of apoptosis in human A549 cells assessed as late apoptotic cells at 10 uM after 24 hrs by Annexin-V FITC/propidium iodide staining based flow cytometry (reference value: 0.030%).
Assay [5] deals with A549. The assay is described as follows: Induction of apoptosis in human A549 cells assessed as early apoptotic cells at 10 uM after 24 hrs by Annexin-V FITC/propidium iodide staining based flow cytometry (reference value: 0.080%).
Assay [6] has as its system A549. As to the kind of experiment: Cell cycle arrest in human A549 cells assessed as accumulation at S phase after 48 hrs by propidium iodide staining-based flow cytometry. In kind it is functional.
Assay [7] has as its system A549. The assay is described as follows: Induction of apoptosis in human A549 cells assessed as intracellular ROS levels at 5 uM after 24 hrs by FITC-DCF-DA-fluorescence based flow cytometry (reference value: 0.832%). The format is functional. A digest of the protocol: (§1)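 A549 cells exposed to 5 and 10 µM for 24 h, untreated cells as control. Collected, washed with ice-cold PBS and loaded with DCFH-DA in cell-free medium for 20 min at 37 °C in the dark, then washed. Fluorescence measured by flow cytometry at 485 nm excitation and 538 nm emission. Mean ± S.D. of three independent experiments.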

In assay [8] the test system is A549. The assay is described as follows: Cell cycle arrest in human A549 cells assessed as accumulation at G2 phase at 5 uM after 48 hrs by propidium iodide staining-based flow cytometry (reference value: 10.22%). In kind it is functional.
For assay [9], the target named is Heat shock protein HSP 90-beta/Hsp90 co-chaperone Cdc37 (Homo sapiens) (UniProt P08238+Q16543). The assay is described as follows: Inhibition of HSP90beta/Cdc37 interaction in human A549 cells assessed as upregulation of HSP90beta expression at 5 to 10 uM after 24 hrs by Western blot analysis. The format is cell-based. A digest of the protocol:
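A549 cells exposed for 24 h, with geldanamycin as comparator. Whole-cell lysates separated by SDS-PAGE and immunoblotted for the named proteins. β-actin used as reference.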

Assay [10] deals with HepG2. As to the kind of experiment: Antiproliferative activity against human HepG2 cells after 48 hrs by MTT assay. The format is functional, cell-based. Particulars: HepG2, 48 h. A digest of the protocol:
(§2)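 Cells in log phase seeded at about 1.0 × 10^5 cells/mL in 96-well plates, left 12 h at 37 °C, 5% CO2. Compounds dissolved in DMSO, added at 2.5, 5, 10, 20 and 50 µM, 48 h exposure. Absorbance read at 570/630 nm dual wavelength. Survival expressed relative to negative control. IC50 by Bliss method (n = 5), tests done in triplicate.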

The test system of assay [11] is A549. The assay is described as follows: Induction of apoptosis in human A549 cells assessed as early apoptotic cells at 5 uM after 24 hrs by Annexin-V FITC/propidium iodide staining based flow cytometry (reference value: 0.080%).
Assay [12] concerns A549. The assay is described as follows: Induction of apoptosis in human A549 cells assessed as increase in intracellular ROS levels after 24 hrs by FITC-DCF-DA-fluorescence based flow cytometry. In kind it is functional, cell-based. A digest of the protocol:
as §1

The test system of assay [13] is A549. As to the kind of experiment: Antiproliferative activity against human A549 cells after 48 hrs by MTT assay. The format is functional, cell-based. As to conditions: A549, 48 h. Summed up:
as §2

The species named for assay [14] is Homo sapiens. As to the kind of experiment: Inhibition of HSP90/Cdc37 interaction assessed as reversal of drug resistance by measuring ratio of IC50 for human doxorubicin-resistant NCI-H460 cells to IC50 for human NCI-H460 cells. A digest of the protocol: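 Resistance factor is the ratio of IC50 in NCI-H460/DOX cells to IC50 in parental NCI-H460 cells. […] Values are mean ± SD of five separate experiments. Doxorubicin serves as the positive control.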

In assay [15] the test system is A549. The assay is described as follows: Induction of apoptosis in human A549 cells assessed as viable cells at 10 uM after 24 hrs by Annexin-V FITC/propidium iodide staining based flow cytometry (reference value: 97.6%). As to conditions: A549, 24 h.
Assay [16] relates to A549. As to the kind of experiment: Induction of apoptosis in human A549 cells after 24 hrs by Annexin-V FITC/propidium iodide staining based flow cytometry.
Assay [17] can be described thus: Inhibition of HSP90/Cdc37 interaction in human doxorubicin-resistant NCI-H460 cells assessed as reduction in cell proliferation after 48 hrs by MTT assay. As to conditions: NCI-H460, 48 h. Summed up:
as §2

One compound from ChEMBL document CHEMBL4219101, “Discovery of 18β-glycyrrhetinic acid conjugated aminobenzothiazole derivatives as Hsp90-Cdc37 interaction disruptors that inhibit cell migration and reverse drug resistance” (Bioorg Med Chem, 2018) can be followed below.

Molecules are shown by their SMILES. pIC50: −log10 of the molar value. Active and inactive are the calls of the source. The calls are words filed in the database; no cut-off is given here.

As for `CCOC(=O)[C@@]1(C)CC[C@]2(C)CC[C@]3(C)C(=CC(=O)[C@@H]4[C@@]5(C)CC[C@H](OC(=O)CCC(=O)Nc6nc7ccc(F)cc7s6)C(C)(C)[C@@H]5CC[C@]43C)[C@@H]2C1`, the Activity entry was “Dose-dependent effect” in assay [1]; 12.51% in assay [2]; “Dose-dependent effect” in [3]; 6.07% in assay [4]; 14% in assay [5]; “Dose-dependent effect” in [6]. The Activity is 13.6% in assay [7]; 12.98% in [8]; 8.45% in assay [11]; “Dose-dependent effect” in assay [12]; “Dose-dependent effect” in assay [16]. In assay [9], the inhibition entry is “Active”. Further, the pIC50 in assay [10] was 4.98; in assay [13], 5.39; in assay [17] it was 5.00. Moreover, the Ratio IC50 in assay [14] was 1.36. Also, the viability at 10 µM in assay [15] worked out at 78.8%.
